Series [1] can be described thus: Antiproliferative activity against Hs683 cells after 72 hrs by MTT assay. Particulars: Homo sapiens, Hs 683, 72 h. In kind it is functional, cell-based, Homo sapiens, Hs 683. In a few lines:
(§1)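 Cells cultured with each compound for three days; growth then read by the MTT colorimetric assay and reported as IC50 (µM).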
A general note: Tetrazolium assays rely on reduction of a dye to a coloured formazan, in cell work by metabolically active cells.

The test system of another series is LoVo. As to the kind of experiment: Antiproliferative activity against LoVo cells after 72 hrs by MTT assay. The class given is functional, cell-based, Homo sapiens. Particulars: Homo sapiens, LoVo, 72 h. In a few lines: as §1
Series [2] relates to L1210. As to the kind of experiment: Antitumor activity in L1210 cells xenografted B6D2F1 mouse at 80 mg/kg, ip relative to control. The class given is functional. The settings on record: route intraperitoneal. In a few lines:
(§2)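 Mice grafted with L1210 leukaemia cells on day 0, then dosed i.p. four times weekly on days 1-4 and 8-11. Five mice per group. Outcome is %T/C, the median survival of treated over control. Kruskal-Wallis test followed by Dunn comparisons against control.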

Another series deals with MCF7. Put plainly: Antiproliferative activity against MCF7 cells after 72 hrs by MTT assay. The class given is functional, cell-based, Homo sapiens. Particulars: Homo sapiens, MCF7, 72 h. The gist of the method:
as §1

The next series deals with A549. As to the kind of experiment: Antiproliferative activity against A549 cells after 72 hrs by MTT assay. The class given is functional, cell-based, Homo sapiens. The settings on record: Homo sapiens, A549, 72 h. The gist of the method:
as §1

A short description of series [3]: Antiproliferative activity against U373MG cells after 72 hrs by MTT assay. The settings on record: Homo sapiens, U373 MG, 72 h. The class given is functional, cell-based, Homo sapiens, U-373MG ATCC. The gist of the method: as §1
Series [4] in a line: Toxicity in ip dosed B6D2F1 mouse. The class given is organism-based. Particulars: in vivo. In a few lines:
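Acute MTD was set by a single i.p. dose to groups of three healthy female B6D2F1 mice, at 2.5, 5, 10, 20, 40, 80 and 160 mg/kg. The MTD is the dose just below the lowest dose that killed at least one mouse.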

The next series deals with HCT-15. Put plainly: Antiproliferative activity against HCT15 cells after 72 hrs by MTT assay. In kind it is functional, cell-based, Homo sapiens. Particulars: Homo sapiens, HCT-15, 72 h. In a few lines: as §1
Series [5] relates to L1210. Put plainly: Antitumor activity in L1210 cells xenografted B6D2F1 mouse at 40 mg/kg, ip relative to control. Particulars: route intraperitoneal. In kind it is functional. The gist of the method:
as §2

What is called IC50 is the concentration that gives 50% inhibition. Low readings indicate inhibition by little substance, high ones a need for much substance. Consider `CN(C)CCN1C(=O)c2cccc3cc(NC(=O)Nc4ccc(Cl)cc4)cc(c23)C1=O`, for which the half-inhibitory concentration (IC50) in [1] was 2.8 µM; with LoVo it was 2 µM; in the series with MCF7 it was 2.4 µM; with A549, 1.9 µM; in series [3], 3.6 µM; in the series with HCT-15, 3.1 µM. In the series on L1210 [2], this compound showed an Activity of 161%. The MTD in [4] came out at 80 mg/kg.

Take `COc1cc(/C=N\c2cc3c4c(cccc4c2)C(=O)N(CCN(C)C)C3=O)ccc1O`: the IC50 (in series [1]; in the series on LoVo; with MCF7; with A549; in series [3]; in the series on HCT-15) was more than 10 µM each time. In the series with L1210 [2], the Activity is listed as 164%. Also, the MTD in [4] is more than 80 mg/kg.

For `CN(C)CCN1C(=O)c2cccc3cc(NCc4cc5c(cc4[N+](=O)[O-])OCO5)cc(c23)C1=O.Cl`, the 50% inhibitory concentration (IC50) in series [1] was 7.6 µM; in the series on LoVo, 5 µM; in the series on MCF7, more than 10 µM; with A549 it was more than 10 µM; in [3], more than 10 µM; in the series on HCT-15, 8 µM. The compound further came in with an Activity in the series with L1210 [2] of 150%. This compound also came in with an MTD in series [4] of more than 80 mg/kg.

Take `CN(C)CCN1C(=O)c2cccc3cc(NCc4ccccc4O[C@H]4O[C@H](CO)[C@@H](O)[C@H](O)[C@H]4O)cc(c23)C1=O.Cl`: the IC50 (in series [1]; with LoVo; in the series with MCF7; in the series on A549; in series [3]; with HCT-15) was more than 10 µM each time. This compound returned an Activity with L1210 [5] of 129%. In addition, in series [4], the MTD was more than 80 mg/kg.

As for `COC(=O)Nc1cc2c3c(cccc3c1)C(=O)N(CCN(C)C)C2=O`, the half-inhibitory concentration (IC50) in series [1] is 3.3 µM; in the series with LoVo, 4.1 µM; in the series with MCF7, more than 10 µM; in the series on A549 it was 5.9 µM; in [3] it was 4.2 µM; with HCT-15, 7.2 µM. In the series with L1210 [5], the Activity was 133%. This compound also came in with an MTD in [4] of 40 mg/kg.

As to `CN(C)CCN1C(=O)c2cccc3cc(NCc4ccc5c(c4)OCCO5)cc(c23)C1=O`, the IC50 in series [1] worked out at 5.5 µM; with LoVo it was 4 µM; in the series with MCF7, 8.9 µM; with A549 it was 9.7 µM; in series [3], 7.1 µM; in the series with HCT-15 it was 6.7 µM. In the series on L1210 [2], this compound had an Activity of 150%. Further, the MTD in series [4] is more than 80 mg/kg.

Regarding `CN(C)CCN1C(=O)c2cccc3cc(NC(=S)Nc4ccc(Cl)cc4)cc(c23)C1=O`, the IC50 in series [1] is more than 10 µM; in the series on LoVo, 8.7 µM; in the series on MCF7 it was more than 10 µM; with A549, more than 10 µM; in series [3], more than 10 µM; with HCT-15 it was more than 10 µM. In the series on L1210 [2], this compound gave an Activity of 164%. The MTD in series [4] is more than 80 mg/kg.

Compound `CN(C)CCN1C(=O)c2cccc3cc(NCc4ccccc4O[C@H]4O[C@H](CO)[C@@H](O)[C@H](O)[C@H]4O)cc(c23)C1=O` showed an Activity with L1210 [2] of 113%. The same compound came in with an MTD in series [4] of more than 80 mg/kg.

Consider `CN(C)CCN1C(=O)c2cccc3cc(NC(=O)Nc4ccc(C#N)cc4)cc(c23)C1=O`, for which the IC50 is 5 µM in series [1]; 4.2 µM with LoVo; 3.1 µM in the series with MCF7; 3.5 µM in the series on A549; 0.9 µM in [3]; 9.7 µM in the series with HCT-15. The compound further gave an Activity in the series on L1210 [2] of 207%. This compound returned an MTD in series [4] of more than 80 mg/kg.

Regarding `CN(C)CCN1C(=O)c2cccc3cc(NC(=O)Nc4ccc(OC(F)(F)F)cc4)cc(c23)C1=O`, the IC50 is 2.6 µM in series [1]; 3.2 µM in the series with LoVo; 6.5 µM in the series with MCF7; 3.1 µM in the series with A549; 3.1 µM in series [3]; 5.8 µM in the series with HCT-15. Besides, the Activity in the series on L1210 [2] is 194%. For the same compound, the MTD in series [4] is more than 80 mg/kg.

Regarding `CN(C)CCN1C(=O)c2cccc3cc(NC(=S)Nc4ccc(C#N)cc4)cc(c23)C1=O`, the half-inhibitory concentration (IC50) in series [1] was more than 10 µM; in the series on LoVo it was more than 10 µM; in the series with MCF7 it was more than 10 µM; in the series with A549, more than 10 µM; in [3], 9.4 µM; in the series on HCT-15, more than 10 µM. Moreover, the MTD in series [4] was more than 80 mg/kg.

`CN(C)CCN1C(=O)c2cccc3cc(NC=O)cc(c23)C1=O`: the IC50 in [1] turned out to be 4.8 µM; in the series on LoVo, 6.6 µM; with MCF7, 7.4 µM; in the series on A549 it was 3.9 µM; in series [3], 4.4 µM; with HCT-15 it was 4.3 µM. In addition, the MTD in series [4] was more than 80 mg/kg.

These data come from ChEMBL document CHEMBL1148725, “2,2,2-Trichloro-N-({2-[2-(dimethylamino)ethyl]-1,3-dioxo-2,3-dihydro-1H-benzo[de]isoquinolin- 5-yl}carbamoyl)acetamide (UNBS3157), a novel nonhematotoxic naphthalimide derivative with potent antitumor activity” (J Med Chem, 2007).
